PAFAH1B2 inh: PAFAH1B2 enzyme inhibitors, primary screen, biochemical, fluorescence polarization, human; inhibition, % at 3.39 µM; Platelet-activating factor acetylhydrolase IB subunit alpha2 (Homo sapiens), P68402; 340,000 tested, 1.2% active; recombinant PAFAH1B2, FP-rhodamine activity probe;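 active means inhibition above the mean of all tested compounds plus 3 SD, cut at about 24% in these data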;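 further: 0% = enzyme with DMSO and 100% = wells lacking PAFAH1B2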
PAFAH2 inh: PAFAH2 enzyme inhibitors, primary screen, biochemical, fluorescence polarization, human; inhibition, % at 3.39 µM; 340,000 tested, 0.99% active; recombinant PAFAH2, FP-rhodamine activity probe;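 active means inhibition above the mean over all tested compounds plus 3 SD, cut at about 30% in these data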;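 further: inhibitors block probe labeling of enzyme so polarization drops; 0% = enzyme with DMSO and 100% = wells lacking PAFAH2 protein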
PAFAH1B3 FP inh: PAFAH1B3 enzyme inhibitors, primary screen, biochemical, fluorescence polarization, human; Platelet-activating factor acetylhydrolase IB subunit alpha1 (Homo sapiens), Q15102; 340,000 tested, 0.28% active; inhibition, % at 3.39 µM; recombinant PAFAH1B3, FP-rhodamine probe;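 active means inhibition above the screen-wide average of all tested compounds plus 3 SD, cut at about 25% in these data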;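 further: 0% = enzyme with DMSO only and 100% = wells lacking PAFAH1B3 protein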
Target sequence (Q15102 whole entry, looked up): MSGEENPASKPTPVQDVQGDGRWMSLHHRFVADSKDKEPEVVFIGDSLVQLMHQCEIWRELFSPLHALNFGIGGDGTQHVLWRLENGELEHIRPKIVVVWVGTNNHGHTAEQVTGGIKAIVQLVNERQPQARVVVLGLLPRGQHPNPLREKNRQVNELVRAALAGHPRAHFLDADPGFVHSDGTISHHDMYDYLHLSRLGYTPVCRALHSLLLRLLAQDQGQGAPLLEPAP
VIM-2 inhibitor: VIM-2 metallo-beta-lactamase inhibitors, primary screen, biochemical, epi-absorbance readout, Pseudomonas aeruginosa enzyme; purified VIM-2, nitrocefin hydrolysis, epi-absorbance fluorescence; inhibition, % at 5.6 µM; 290,000 tested, 0.89% active;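 active means inhibition above the mean of all tested compounds plus 3 SD, cutoff set per screening run, cut at about 7.5% in these data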;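 further: red hydrolysis product quenches plate fluorescence so inhibitors raise well fluorescence; 0% = enzyme with DMSO and 100% = DMSO without enzyme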
IMP-1 inhibitor: IMP-1 metallo-beta-lactamase inhibitors, primary screen, biochemical, epi-absorbance readout, Pseudomonas aeruginosa enzyme; metallo-beta-lactamase IMP-1 (Pseudomonas aeruginosa); purified IMP-1, nitrocefin hydrolysis, epi-absorbance fluorescence; inhibition, % at 5.6 µM; 290,000 tested, 0.45% active;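 active means inhibition above the mean plus 3 SD of all compounds in the same screening run, cut at about 4.5% in these data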;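 further: 0% = IMP-1 with DMSO and 100% = DMSO wells lacking enzyme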
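Assay system: purified IMP-1; Quantity: IMP-1 0.2 nM before substrate addition; Medium: HEPES buffer pH 7.1 with ZnSO4 and Brij 35; Incubation: 15 min enzyme–compound preincubation, then 25 min nitrocefin reaction, 25 °C; Signal: fluorescence quenching readout, ex 480/em 530 nm; Controls: DMSO with and without IMP-1; Repeats: singlicate testing.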
pPAFAH FP inh: pPAFAH enzyme inhibitors, primary screen, biochemical, fluorescence polarization, human; Platelet-activating factor acetylhydrolase (Homo sapiens), Q13093; recombinant pPAFAH, FP-rhodamine probe fluorescence polarization; inhibition, % at 3.39 µM; 330,000 tested, 1.5% active; AID 463082, 2010;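 active means inhibition above the mean inhibition across the screen plus 3 SD, cut at about 25% in these data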;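 further: inhibitors block binding of the rhodamine activity-based probe so polarization drops; 0% = enzyme with DMSO and 100% = wells lacking pPAFAH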
Target sequence (Q13093 whole entry, looked up): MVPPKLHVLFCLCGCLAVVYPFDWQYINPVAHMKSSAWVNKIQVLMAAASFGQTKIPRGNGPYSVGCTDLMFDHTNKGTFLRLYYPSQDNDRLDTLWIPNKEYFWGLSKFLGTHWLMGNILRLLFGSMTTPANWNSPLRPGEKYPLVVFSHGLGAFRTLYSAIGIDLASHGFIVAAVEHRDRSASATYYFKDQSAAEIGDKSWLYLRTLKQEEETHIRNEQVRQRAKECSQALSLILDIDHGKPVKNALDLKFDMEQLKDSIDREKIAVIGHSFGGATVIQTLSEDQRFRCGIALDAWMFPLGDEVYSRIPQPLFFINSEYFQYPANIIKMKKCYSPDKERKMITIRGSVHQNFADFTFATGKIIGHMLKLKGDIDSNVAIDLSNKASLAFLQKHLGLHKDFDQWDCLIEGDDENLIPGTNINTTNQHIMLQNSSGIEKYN
pPAFAH FP conf: pPAFAH (PLA2G7) enzyme inhibitors, confirmation, biochemical, fluorescence polarization, human | inhibition, % at 3.39 µM | 2,300 tested, 72% active | shares compounds with pPAFAH FP inh | recombinant pPAFAH, FP-Rh probe fluorescence polarization | AID 463230, 2010;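 active means mean inhibition of the triplicate above the hit cutoff set for the earlier primary screen, cut at about 25% in these data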;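 further: 0% = enzyme with DMSO and 100% = wells lacking pPAFAH enzyme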
Numbers without * were called inactive; . = not tested or not shown. Sampled rows, rich in hits. Any-hit rate of the full collection: about 3.6%.

SMILES | PAFAH1B2 inh | PAFAH2 inh | PAFAH1B3 FP inh | VIM-2 inhibitor | IMP-1 inhibitor | pPAFAH FP inh | pPAFAH FP conf
COCCN=C1Sc2nc3ccc(C)cc3cc2CN1Cc1ccco1 | 6.1 | 0.2 | -1.3 | -3.4 | -4.3 | 64.1* | 51.4*
Cc1nn(-c2ccccc2)c(/N=C/c2ccccc2O)c1-c1ccccc1 | 2.9 | 2.0 | 7.6 | -2.8 | -3.2 | 34.5* | 10.4
COc1ccc2[nH]c3c(c2c1)CCN1C(=O)C(CC(=O)NCCc2ccccn2)C[C@H](C(=O)N2CCOCC2)[C@@]31CCC1CCCC1 (some centres not stated) | 1.9 | 2.4 | 7.2 | . | . | 4.6 | .
O=C(COC(=O)CNC(=O)c1ccccc1)Nc1ccc(F)c([N+](=O)[O-])c1 | -1.3 | 0.9 | 6.4 | 0.1 | -2.5 | 37.5* | 5.3
CCOC(=O)c1cnc2ccc(C)cc2c1Sc1ccccc1 | 1.9 | 8.3 | -4.1 | 0.2 | 0.4 | 12.7 | .
O=C(O)CN1CCN(Cc2ccccc2F)C1=O | 1.2 | 2.9 | 5.0 | 1.0 | -1.7 | 58.1* | 1.6
CCc1ccc(NS(=O)(=O)c2ccc3c(c2)oc(=O)n3C)cc1 | 6.2 | 1.2 | 5.4 | 2.0 | -0.1 | 58.3* | 47.0*
NS(=O)(=O)c1ccc(NC(=O)c2ccc(S(=O)(=O)N3CCCCCC3)cc2)cc1 | 4.6 | 0.7 | 8.9 | . | . | -0.6 | .
O=C(NCCCN1CCOCC1)c1ccccc1N1C(=O)[C@@H]2Cc3c([nH]c4ccccc34)C(c3cccc(Cl)c3)N2C1=O (some centres not stated) | 1.3 | -2.3 | 16.5 | 0.9 | -1.0 | 2.4 | .
COc1ccccc1Oc1c(C)oc2c(CN3CCN(CCO)CC3)c(O)ccc2c1=O | . | . | . | 0.1 | -1.5 | 41.1* | 4.1
Nc1nc(NCCO)nc(NCc2ccccc2)c1[N+](=O)[O-] | 8.3 | 0.1 | 2.0 | -1.2 | -2.6 | 3.8 | .
Cc1cccc(C)c1Nc1nnc(SCC(=O)NCc2ccco2)s1 | 0.4 | 4.3 | 3.4 | -1.2 | -2.3 | 5.7 | .
CC(C(=O)Nc1ccc(C(=O)O)c(O)c1)N1C(=O)/C(=C\c2ccco2)SC1=S (configuration not stated) | 8.1 | 18.1 | 16.2 | -1.8 | 4.0 | 38.2* | 12.9
Cc1cc(C)nc(N/N=C/C2=C(N3CCOCC3)C(=C/c3ccccc3)/CC2)n1 | 1.8 | 2.9 | 3.9 | -0.1 | -1.9 | 64.6* | 82.3*
N#Cc1ccc(NC(=O)C2=COCCO2)cc1 | 5.0 | -6.6 | 0.4 | . | . | 0.7 | .
NCCCCNCCCN | 3.3 | -4.2 | 14.2 | . | . | 62.2* | -0.2
Cc1cc(N/N=C/c2ccc(N(C)C)cc2)c2ccccc2n1 | 4.0 | -0.9 | -0.8 | 4.0 | -3.4 | 12.6 | .
CCCc1cc(NCc2ccccn2)n2c(nc3ccccc32)c1C#N | 1.4 | 10.0 | 2.4 | 4.4 | -3.2 | 7.9 | .
O=S(=O)([O-])C(c1ccccc1)[n+]1ccccc1 (configuration not stated) | -0.5 | 4.0 | 4.0 | . | . | 1.1 | .
Oc1ccc(Br)cc1-c1ccnn1-c1ccccc1 | -2.3 | 2.4 | -1.3 | 3.6 | 2.2 | 2.0 | .
CC(C)Oc1ccc(S(=O)(=O)N2CCOCC2)cc1NC(=O)c1cccc(S(=O)(=O)N2CCCC2)c1 | -8.5 | 0.3 | 7.8 | . | . | . | .
CC(C)CNC(=O)C1Nc2ccccc2C2C=CCC12 (configuration not stated) | 0.9 | 12.3 | 2.5 | . | . | 9.4 | .
Cc1ccc(C)n1/N=C1/NC(=O)CS1 | 2.2 | 38.9* | 21.3 | -0.7 | -5.1 | 39.5* | 17.7
O=C(N/N=C/c1ccco1)c1ccc(NC(=O)c2ccc(Cl)cc2)cc1 | 0.2 | 0.6 | -2.8 | -1.5 | -3.4 | 5.1 | .
CCOC(=O)CN1C(=O)S/C(=C/c2ccco2)C1=O | 6.0 | 5.4 | 3.8 | -3.3 | -2.9 | 3.5 | .
SMILES | PAFAH1B2 inh | PAFAH2 inh | PAFAH1B3 FP inh | VIM-2 inhibitor | IMP-1 inhibitor | pPAFAH FP inh | pPAFAH FP conf
O=C(O)c1ccc([N+](=O)[O-])c2c1C(=O)c1ccccc1C2=O | 14.2 | 16.2 | 14.6 | . | . | 4.5 | .
Brc1ccc2c(c1)OCCOCCOc1cc(Br)ccc1OCCOCCOCCO2 | 5.5 | 2.2 | 4.8 | -1.1 | -2.3 | 68.2* | 59.5*
On1ccccc1=S | 2.5 | -1.5 | 2.4 | . | . | 2.2 | .
O=C1N[C@H]2CC=C[C@H]2Nc2ccccc21 | 2.5 | 0.4 | 2.4 | . | . | -0.4 | .
Cc1nc(N)sc1N=Nc1ccccc1C(F)(F)F | 3.4 | -1.9 | 11.9 | -4.7 | -6.1 | 41.8* | 30.2*
CCCCCCCC[n+]1cccc(C(=O)N(CC)CC)c1 | -1.3 | -2.5 | 5.7 | -0.2 | -4.2 | -4.0 | .
CCOC(=O)c1c(C)n(-c2ccc(C)cc2)c2ccc(OCC(O)CNCC3CCCO3)cc12 (configuration not stated) | 5.2 | -1.4 | 5.0 | -0.4 | -0.4 | 71.4* | 69.5*
Cc1c(C(=O)NC(C)c2ccccn2)oc2c(Cl)cccc12 (configuration not stated) | -5.2 | 2.5 | -1.2 | . | . | . | .
Cc1nc2cc(-c3ccsc3-n3c(C)ccc3C)[nH]n2c(=O)c1Cl | 3.0 | 84.2* | 5.5 | 1.0 | -1.8 | 54.6* | 47.4*
Oc1ccc(C2C[C@H]3CC[C@@H]2C3)cc1O (some centres not stated) | 75.1* | 7.0 | 13.6 | -3.1 | -1.3 | 51.8* | 32.1*
CC1C/C(=N\NC(N)=S)c2cc(Cl)ccc2S1 (configuration not stated) | . | . | . | -0.8 | -1.4 | 2.4 | .
O=C(c1ccc(Cl)c(S(=O)(=O)N2CCc3ccccc32)c1)N1CCN(c2ccccc2O)CC1 | 5.2 | 5.2 | -0.7 | . | . | 37.3* | 19.6
Cc1ccc(NS(=O)(=O)c2ccc3[nH]c(=O)oc3c2)c(C)c1 | 6.7 | 1.4 | -2.2 | -2.2 | -4.1 | 74.6* | 70.5*
